In ChEMBL document CHEMBL4325889, “Natural products hybrids: 3,5,4'-Trimethoxystilbene-5,6,7-trimethoxyflavone chimeric analogs as potential cytotoxic agents against diverse human cancer cells” (Eur J Med Chem, 2019):

Legend:
Type in all cases: functional
[1] = tested on: SNB-19; assay: Growth inhibition of human SNB19 cells at 10 uM after 48 hrs by SRB assay relative to control; conditions: SNB-19, 48 h, read-out: GI
Outline: (§1)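 NCI screen against its human cancer cell line panel by the standard NCI protocol, SRB protein stain. Single dose of 10 μM. Percent growth inhibition versus control; values above 100% mean the cell population fell below the starting number. Each value is the mean of duplicates.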

[2] = tested on: OVCAR-3; assay: Growth inhibition of human OVCAR3 cells at 10 uM after 48 hrs by SRB assay relative to control; conditions: OVCAR-3, 48 h, read-out: GI
Outline: (§2)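 Screened at the National Cancer Institute by the standard NCI protocol using the sulforhodamine B assay, which measures cellular protein. Single dose of 10 µM. Result is percent growth inhibition; values above 100% mean cell number fell below the initial population. Values are the average of duplicates.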

[3] = tested on: SN12C; assay: Growth inhibition of human SN12C cells at 10 uM after 48 hrs by SRB assay relative to control; conditions: read-out: GI; outline: as §2
[4] = tested on: SK-MEL-5; assay: Growth inhibition of human SK-MEL-5 cells at 10 uM after 48 hrs by SRB assay relative to control; conditions: SK-MEL-5, 48 h, read-out: GI; outline: as §2
[5] = tested on: SW-620; assay: Growth inhibition of human SW620 cells at 10 uM after 48 hrs by SRB assay relative to control; conditions: SW-620, 48 h, read-out: GI; outline: as §1
[6] = tested on: K562; assay: Growth inhibition of human K562 cells at 10 uM after 48 hrs by SRB assay relative to control; conditions: K562, 48 h, read-out: GI; outline: as §2
[7] = tested on: HCT-15; assay: Growth inhibition of human HCT15 cells at 10 uM after 48 hrs by SRB assay relative to control; conditions: HCT-15, 48 h, read-out: GI; outline: as §2
[8] = tested on: NCI-H522; assay: Growth inhibition of human NCI-H522 cells at 10 uM after 48 hrs by SRB assay relative to control; conditions: NCI-H522, 48 h, read-out: GI; outline: as §2
[9] = tested on: 786-0; assay: Growth inhibition of human 786-0 cells at 10 uM after 48 hrs by SRB assay relative to control; conditions: 786-0, 48 h, read-out: GI; outline: as §2
[10] = tested on: ACHN; assay: Growth inhibition of human ACHN cells at 10 uM after 48 hrs by SRB assay relative to control; conditions: read-out: GI; outline: as §2
[11] = tested on: TK-10; assay: Growth inhibition of human TK10 cells at 10 uM after 48 hrs by SRB assay relative to control; conditions: TK-10, 48 h, read-out: GI; outline: as §1
[12] = tested on: KM12; assay: Growth inhibition of human KM12 cells at 10 uM after 48 hrs by SRB assay relative to control; conditions: KM12, 48 h, read-out: GI; outline: as §2
[13] = tested on: SK-MEL-28; assay: Growth inhibition of human SK-MEL-28 cells at 10 uM after 48 hrs by SRB assay relative to control; conditions: SK-MEL-28, 48 h, read-out: GI; outline: as §2
[14] = tested on: SNB-75; assay: Growth inhibition of human SNB75 cells at 10 uM after 48 hrs by SRB assay relative to control; conditions: SNB-75, 48 h, read-out: GI; outline: as §1
[15] = tested on: RXF 393; assay: Growth inhibition of human RXF393 cells at 10 uM after 48 hrs by SRB assay relative to control; conditions: RXF 393, 48 h, read-out: GI; outline: as §2
[16] = tested on: OVCAR-4; assay: Growth inhibition of human OVCAR4 cells at 10 uM after 48 hrs by SRB assay relative to control; conditions: OVCAR-4, 48 h, read-out: GI; outline: as §2
[17] = tested on: UACC-257; assay: Growth inhibition of human UACC257 cells at 10 uM after 48 hrs by SRB assay relative to control; conditions: UACC-257, 48 h, read-out: GI; outline: as §1
[18] = tested on: Hs-578T; assay: Growth inhibition of human Hs 578T cells at 10 uM after 48 hrs by SRB assay relative to control; conditions: read-out: GI; outline: as §2
[19] = tested on: UACC-62; assay: Growth inhibition of human UACC62 cells at 10 uM after 48 hrs by SRB assay relative to control; conditions: UACC-62, 48 h, read-out: GI; outline: as §1
[20] = tested on: HOP-62; assay: Growth inhibition of human HOP62 cells at 10 uM after 48 hrs by SRB assay relative to control; conditions: HOP-62, 48 h, read-out: GI; outline: as §2
[21] = tested on: MCF7; assay: Growth inhibition of human MCF7 cells at 10 uM after 48 hrs by SRB assay relative to control; conditions: MCF7, 48 h, read-out: GI; outline: as §2
[22] = tested on: A549; assay: Growth inhibition of human A549 cells at 10 uM after 48 hrs by SRB assay relative to control; conditions: A549, 48 h, read-out: GI; outline: as §2
[23] = tested on: Malme-3M; assay: Growth inhibition of human MALME-3M cells at 10 uM after 48 hrs by SRB assay relative to control; conditions: read-out: GI; outline: as §2
[24] = tested on: SR; assay: Growth inhibition of human SR cells at 10 uM after 48 hrs by SRB assay relative to control; conditions: read-out: GI; outline: as §1
[25] = tested on: HCC 2998; assay: Growth inhibition of human HCC2998 cells at 10 uM after 48 hrs by SRB assay relative to control; conditions: HCC 2998, 48 h, read-out: GI; outline: as §2
[26] = tested on: MOLT-4; assay: Growth inhibition of human MOLT4 cells at 10 uM after 48 hrs by SRB assay relative to control; conditions: MOLT-4, 48 h, read-out: GI; outline: as §2
[27] = tested on: MDA-MB-435; assay: Growth inhibition of human MDA-MB-435 cells at 10 uM after 48 hrs by SRB assay relative to control; conditions: MDA-MB-435, 48 h, read-out: GI; outline: as §2
[28] = tested on: MDA-MB-468; assay: Growth inhibition of human MDA-MB-468 cells at 10 uM after 48 hrs by SRB assay relative to control; conditions: MDA-MB-468, 48 h, read-out: GI; outline: as §2
[29] = tested on: DU-145; assay: Growth inhibition of human DU145 cells at 10 uM after 48 hrs by SRB assay relative to control; conditions: DU-145, 48 h, read-out: GI; outline: as §2
[30] = tested on: RPMI-8226; assay: Growth inhibition of human RPMI8226 cells at 10 uM after 48 hrs by SRB assay relative to control; conditions: RPMI-8226, 48 h, read-out: GI; outline: as §2
[31] = tested on: NCI-H23; assay: Growth inhibition of human NCI-H23 cells at 10 uM after 48 hrs by SRB assay relative to control; conditions: NCI-H23, 48 h, read-out: GI; outline: as §2
[32] = tested on: NCI-H226; assay: Growth inhibition of human NCI-H226 cells at 10 uM after 48 hrs by SRB assay relative to control; conditions: NCI-H226, 48 h, read-out: GI; outline: as §2
[33] = tested on: NCI-H460; assay: Growth inhibition of human NCI-H460 cells at 10 uM after 48 hrs by SRB assay relative to control; conditions: NCI-H460, 48 h, read-out: GI; outline: as §2
[34] = tested on: OVCAR-8; assay: Growth inhibition of human OVCAR8 cells at 10 uM after 48 hrs by SRB assay relative to control; conditions: OVCAR-8, 48 h, read-out: GI; outline: as §2
[35] = tested on: CCRF-CEM; assay: Growth inhibition of human CCRF-CEM cells at 10 uM after 48 hrs by SRB assay relative to control; conditions: read-out: GI; outline: as §2

Row | SMILES | inhibition of growth at 10 µM [1] | inhibition of growth at 10 µM [2] | inhibition of growth at 10 µM [3] | inhibition of growth at 10 µM [4] | inhibition of growth at 10 µM [5] | inhibition of growth at 10 µM [6] | inhibition of growth at 10 µM [7] | inhibition of growth at 10 µM [8] | inhibition of growth at 10 µM [9] | inhibition of growth at 10 µM [10] | inhibition of growth at 10 µM [11] | inhibition of growth at 10 µM [12] | inhibition of growth at 10 µM [13] | inhibition of growth at 10 µM [14] | inhibition of growth at 10 µM [15] | inhibition of growth at 10 µM [16] | inhibition of growth at 10 µM [17] | inhibition of growth at 10 µM [18] | inhibition of growth at 10 µM [19] | inhibition of growth at 10 µM [20] | also measured
1 | COc1ccccc1NC(=O)c1cccc(-c2cc(=O)c3c(OC)c(OC)c(OC)cc3o2)c1 | 17.5% | 47.5% | 34.6% | 58.4% | 12.2% | 51.2% | 48.4% | 56.5% | 39.2% | 43.8% | 10.4% | 34.8% | 24.6% | 30.1% | 29.3% | 19.4% | -6.14% | 60% | 46.5% | 30.6% | inhibition of growth at 10 µM [21]: 28.4%; inhibition of growth at 10 µM [22]: 31.1%; inhibition of growth at 10 µM [23]: 22.9%; inhibition of growth at 10 µM [24]: 32.4%; inhibition of growth at 10 µM [25]: 13.6%; inhibition of growth at 10 µM [26]: 38.7%; inhibition of growth at 10 µM [27]: 22.4%; inhibition of growth at 10 µM [28]: 24.3%; inhibition of growth at 10 µM [29]: 29.6%; inhibition of growth at 10 µM [30]: 73.7%; inhibition of growth at 10 µM [31]: 34%; inhibition of growth at 10 µM [32]: 37.2%; inhibition of growth at 10 µM [33]: 41.1%; inhibition of growth at 10 µM [34]: 42.7%; inhibition of growth at 10 µM [35]: 48.3%
2 | COc1cccc(NC(=O)c2cccc(-c3cc(=O)c4c(O)c(OC)c(OC)cc4o3)c2)c1 | 16.4% | 10.6% | 19% | 26.8% | 18.4% | 16.9% | 25.7% | 59.8% | 14.2% | 33.8% | 6.27% | 35.5% | 14.2% | 1.94% | 25.8% | 48% | 8.74% | 45.5% | 44.4% | 37.5% | inhibition of growth at 10 µM [21]: 13.2%; inhibition of growth at 10 µM [22]: 26.6%; inhibition of growth at 10 µM [23]: 12.3%; inhibition of growth at 10 µM [24]: 47.7%; inhibition of growth at 10 µM [25]: -3.54%; inhibition of growth at 10 µM [26]: 24.2%; inhibition of growth at 10 µM [27]: 22.6%; inhibition of growth at 10 µM [28]: 46%; inhibition of growth at 10 µM [29]: 19.4%; inhibition of growth at 10 µM [30]: 53.6%; inhibition of growth at 10 µM [31]: 25.4%; inhibition of growth at 10 µM [32]: 41.5%; inhibition of growth at 10 µM [33]: 31.4%; inhibition of growth at 10 µM [34]: 62.5%; inhibition of growth at 10 µM [35]: 34.7%
